Results reported in ChEMBL document CHEMBL1914352, “Design, synthesis, docking, and biological evaluation of novel diazide-containing isoxazole- and pyrazole-based histone deacetylase probes” (J Med Chem, 2011).
Blank lines part the entries; values can stand above or below the compound they belong to. The source made the active and inactive calls. The rule behind the calls is not given here.

Key:
[1] = molecular target: Matrix metalloproteinase-14 (Homo sapiens, UniProt P50281); test: Inhibition of MMP14
Stromelysin-1 = Stromelysin-1 (Homo sapiens, UniProt P08254); test: Inhibition of MMP3
[2] = molecular target: Histone deacetylase 3/Nuclear receptor corepressor 2 (HDAC3/NCoR2) (Homo sapiens, UniProt O15379); test: Inhibition of human recombinant HDAC3/NCoR2 using fluorophore-conjugated substrate Boc-L-Lys(Ac)-AMC; format: protein-complex assay
Histone deacetylase 8 = molecular target: T1, Histone deacetylase 8 (Homo sapiens, UniProt Q9BY41); test: Inhibition of human recombinant HDAC8 using Fluor de Lys as substrate
T1 sequence (Q9BY41 whole entry): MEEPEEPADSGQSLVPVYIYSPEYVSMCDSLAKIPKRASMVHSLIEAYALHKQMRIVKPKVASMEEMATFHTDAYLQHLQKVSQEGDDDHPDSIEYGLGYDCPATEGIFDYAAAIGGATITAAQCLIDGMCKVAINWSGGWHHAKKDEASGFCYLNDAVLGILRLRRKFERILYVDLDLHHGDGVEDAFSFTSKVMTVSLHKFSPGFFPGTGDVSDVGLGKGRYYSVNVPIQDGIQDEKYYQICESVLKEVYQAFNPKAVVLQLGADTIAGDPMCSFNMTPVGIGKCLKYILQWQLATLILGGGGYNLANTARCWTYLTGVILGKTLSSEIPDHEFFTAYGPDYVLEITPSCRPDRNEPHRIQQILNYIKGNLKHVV

HepG2 [3] = test: cells; format: functional, cell-based; conditions: Homo sapiens, HepG2, 72 h
HepG2 [4] = test: cells; format: functional, cell-based; conditions: Homo sapiens, HepG2, 24 h
SH-SY5Y [5] = test: Neuroprotective activity against LY294002-induced stress in retinoic acid-differentiated human SH-SY5Y cells assessed as cell survival at 0.5 to 20 uM; format: functional, cell-based
Outline: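 SH-SY5Y cells pre-differentiated with retinoic acid, seeded at 2×10^4 cells/well in 1% FBS medium with 5 µM retinoic acid. After 24 h, medium changed to phenol red free 1% FBS medium with 5 µM retinoic acid plus vehicle (DMSO) or 0.5–50 µM inhibitor (final), with or without 100 µM LY294002. Viability by XTT after 24 h. Expressed as percent survival relative to vehicle, four replicates ± SD. Analysed by one-way ANOVA with Dunnett's test.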

HeLa [6] = test: cells; format: functional, cell-based; conditions: Homo sapiens, 72 h
SH-SY5Y [7] = test: Cytotoxicity against retinoic acid-differentiated human SH-SY5Y cells assessed as cell survival at 20 uM; format: cell-based
Outline: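 SH-SY5Y cells are differentiated for 7–8 days in 1% FBS medium with 10 µM retinoic acid, then seeded at 2×10^4 cells/well in 1% FBS medium with 5 µM RA. After 24 h they go into phenol-red-free 1% FBS/RA medium with DMSO or 0.5–50 µM inhibitor, without or with 100 µM LY294002, for 24 h. Readout: XTT viability as % survival vs vehicle, four replicates ± SD, one-way ANOVA with Dunnett.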

SH-SY5Y [8] = test: cells; format: functional, cell-based; conditions: Homo sapiens, 48 h
HeLa [9] = test: cells; format: functional, cell-based; conditions: Homo sapiens, 48 h
SH-SY5Y [10] = test: cells; format: functional, cell-based; conditions: Homo sapiens, 24 h
SH-SY5Y [11] = test: cells; format: functional, cell-based; conditions: Homo sapiens, 72 h
HepG2 [12] = test: cells; format: functional, cell-based; conditions: Homo sapiens, HepG2, 48 h
HeLa [13] = test: cells; format: functional, cell-based; conditions: Homo sapiens, 24 h
[14] = molecular target: T2, Histone deacetylase (Homo sapiens) (UniProt Q13547+O15379+Q9UBN7+Q92769+Q9UQL6+Q8WUI4+Q9BY41+Q96DB2+P56524+Q9UKV0+Q969S8); test: Inhibition of HDAC in retinoic acid-differentiated human SH-SY5Y cells assessed as increase in histone H4 acetylation at 1 uM after 24 hrs by Western blot analysis; format: cell-based
[15] = molecular target: T2, Histone deacetylase (Homo sapiens); test: Inhibition of HDAC in retinoic acid-differentiated human SH-SY5Y cells assessed as increase in histone H4 acetylation at 1 uM after 24 hrs by Western blot analysis in presence of 100 uM LY294002; format: cell-based
HepG2 [16] = test: Induction of apoptosis in human HepG2 cells assessed as hyperacetylation of p53 at 1 to 10 uM by Western blot analysis; format: functional, cell-based
Outline: (§1)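 HepG2 cells are seeded at 2.7×10^5 cells/well in D7 medium (DMEM, 7% FBS), refed after 24 h, and after 1 h at 37 °C treated with DMSO or 1, 5 or 10 µM inhibitor. Lysis is in ice-cold 1% CHAPSO buffer (50 mM Hepes pH 7.4), 45 min at 4 °C. Immunoblots are probed for cleaved caspase 3 Asp175, acetyl-Lys373 p53, total p53 and GAPDH, detected by chemiluminescence, with band densitometry.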

HepG2 [17] = test: Induction of apoptosis in human HepG2 cells assessed as cleavage of caspase 3 at 1 to 10 uM after 14 hrs by Western blot analysis; format: functional, cell-based; outline: as §1
HepG2 [18] = test: Induction of apoptosis in human HepG2 cells assessed as hyperacetylation of p53 after 24 hrs by Western blot analysis; format: functional, cell-based; outline: as §1
HepG2 [19] = test: Induction of apoptosis in human HepG2 cells assessed as cleavage of caspase 3 at 1 to 10 uM after 24 hrs by Western blot analysis; format: functional, cell-based; outline: as §1

Chain of Histone deacetylase 3/Nuclear receptor corepressor 2 (HDAC3/NCoR2) (O15379 whole entry): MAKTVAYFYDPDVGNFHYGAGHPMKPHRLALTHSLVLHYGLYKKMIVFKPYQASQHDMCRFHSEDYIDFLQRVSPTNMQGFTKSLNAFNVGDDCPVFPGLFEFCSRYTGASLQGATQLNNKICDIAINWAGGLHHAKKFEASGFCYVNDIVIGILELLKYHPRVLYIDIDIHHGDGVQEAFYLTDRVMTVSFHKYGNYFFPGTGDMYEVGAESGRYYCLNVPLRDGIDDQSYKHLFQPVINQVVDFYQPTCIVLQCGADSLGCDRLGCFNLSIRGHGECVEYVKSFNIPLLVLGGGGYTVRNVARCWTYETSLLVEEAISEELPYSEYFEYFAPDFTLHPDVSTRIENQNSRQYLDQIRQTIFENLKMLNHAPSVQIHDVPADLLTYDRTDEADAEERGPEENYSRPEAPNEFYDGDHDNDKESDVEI
Chain of Histone deacetylase 3/Nuclear receptor corepressor 2 (HDAC3/NCoR2) (Q9Y618 whole entry, further chain): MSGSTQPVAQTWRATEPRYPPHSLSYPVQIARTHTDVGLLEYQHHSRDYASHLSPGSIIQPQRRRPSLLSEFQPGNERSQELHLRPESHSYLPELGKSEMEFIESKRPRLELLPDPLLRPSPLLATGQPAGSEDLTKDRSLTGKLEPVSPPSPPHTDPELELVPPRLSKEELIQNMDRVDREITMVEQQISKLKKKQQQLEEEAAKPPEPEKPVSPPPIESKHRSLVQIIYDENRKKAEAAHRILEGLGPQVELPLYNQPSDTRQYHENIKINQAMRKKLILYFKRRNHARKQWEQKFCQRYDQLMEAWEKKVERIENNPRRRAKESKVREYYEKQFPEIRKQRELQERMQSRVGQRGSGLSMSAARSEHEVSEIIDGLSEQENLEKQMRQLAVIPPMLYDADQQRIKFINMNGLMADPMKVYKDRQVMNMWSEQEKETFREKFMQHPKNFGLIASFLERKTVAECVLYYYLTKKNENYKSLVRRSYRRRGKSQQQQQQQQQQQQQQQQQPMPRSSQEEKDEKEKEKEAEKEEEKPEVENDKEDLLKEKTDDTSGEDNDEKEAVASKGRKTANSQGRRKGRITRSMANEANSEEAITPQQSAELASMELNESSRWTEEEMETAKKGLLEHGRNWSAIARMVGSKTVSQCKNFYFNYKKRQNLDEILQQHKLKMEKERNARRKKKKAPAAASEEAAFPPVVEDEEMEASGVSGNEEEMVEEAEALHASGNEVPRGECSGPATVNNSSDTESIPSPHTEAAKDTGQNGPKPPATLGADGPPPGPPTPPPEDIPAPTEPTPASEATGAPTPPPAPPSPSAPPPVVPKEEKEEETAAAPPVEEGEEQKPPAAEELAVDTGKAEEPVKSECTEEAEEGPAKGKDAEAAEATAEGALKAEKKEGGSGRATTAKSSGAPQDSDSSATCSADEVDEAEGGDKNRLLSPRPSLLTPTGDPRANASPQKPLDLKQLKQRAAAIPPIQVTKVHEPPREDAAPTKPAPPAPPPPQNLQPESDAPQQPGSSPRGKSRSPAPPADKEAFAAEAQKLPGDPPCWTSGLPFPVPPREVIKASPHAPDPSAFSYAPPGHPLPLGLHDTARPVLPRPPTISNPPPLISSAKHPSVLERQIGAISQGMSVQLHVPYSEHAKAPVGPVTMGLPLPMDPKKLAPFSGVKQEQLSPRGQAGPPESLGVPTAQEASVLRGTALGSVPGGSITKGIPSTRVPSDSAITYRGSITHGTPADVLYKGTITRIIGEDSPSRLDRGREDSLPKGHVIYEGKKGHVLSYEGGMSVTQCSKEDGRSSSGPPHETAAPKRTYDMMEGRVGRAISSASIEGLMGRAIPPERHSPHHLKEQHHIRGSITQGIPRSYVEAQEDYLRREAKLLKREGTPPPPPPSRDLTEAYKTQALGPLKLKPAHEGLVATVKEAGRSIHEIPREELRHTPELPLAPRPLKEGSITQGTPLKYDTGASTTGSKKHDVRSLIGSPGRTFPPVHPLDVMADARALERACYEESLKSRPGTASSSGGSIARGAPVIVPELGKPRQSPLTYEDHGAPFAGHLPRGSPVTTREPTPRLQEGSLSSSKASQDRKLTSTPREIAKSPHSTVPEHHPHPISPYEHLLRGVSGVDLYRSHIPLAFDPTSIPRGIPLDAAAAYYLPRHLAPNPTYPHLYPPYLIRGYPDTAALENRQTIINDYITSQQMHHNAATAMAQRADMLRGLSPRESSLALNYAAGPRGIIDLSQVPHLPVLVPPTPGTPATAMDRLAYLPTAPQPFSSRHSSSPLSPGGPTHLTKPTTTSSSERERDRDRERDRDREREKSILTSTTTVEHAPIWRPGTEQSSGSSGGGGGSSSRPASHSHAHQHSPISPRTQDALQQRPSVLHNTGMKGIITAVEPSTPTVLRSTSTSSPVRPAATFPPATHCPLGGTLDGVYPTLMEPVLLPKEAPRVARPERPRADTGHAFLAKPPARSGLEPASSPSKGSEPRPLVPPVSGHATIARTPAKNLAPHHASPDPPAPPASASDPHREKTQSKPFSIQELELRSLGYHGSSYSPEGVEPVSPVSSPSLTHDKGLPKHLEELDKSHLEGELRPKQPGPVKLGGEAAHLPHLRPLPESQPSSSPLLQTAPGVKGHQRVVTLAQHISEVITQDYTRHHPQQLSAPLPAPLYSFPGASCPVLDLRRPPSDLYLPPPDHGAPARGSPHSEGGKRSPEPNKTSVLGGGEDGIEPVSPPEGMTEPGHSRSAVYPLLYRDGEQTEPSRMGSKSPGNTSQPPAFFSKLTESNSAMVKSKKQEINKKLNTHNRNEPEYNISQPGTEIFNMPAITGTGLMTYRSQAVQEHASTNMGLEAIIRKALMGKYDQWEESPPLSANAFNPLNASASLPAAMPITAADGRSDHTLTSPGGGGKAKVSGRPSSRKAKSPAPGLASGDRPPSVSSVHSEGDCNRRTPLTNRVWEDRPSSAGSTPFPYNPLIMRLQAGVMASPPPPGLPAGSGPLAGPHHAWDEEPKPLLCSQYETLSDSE
Chain of Stromelysin-1 (P08254 whole entry): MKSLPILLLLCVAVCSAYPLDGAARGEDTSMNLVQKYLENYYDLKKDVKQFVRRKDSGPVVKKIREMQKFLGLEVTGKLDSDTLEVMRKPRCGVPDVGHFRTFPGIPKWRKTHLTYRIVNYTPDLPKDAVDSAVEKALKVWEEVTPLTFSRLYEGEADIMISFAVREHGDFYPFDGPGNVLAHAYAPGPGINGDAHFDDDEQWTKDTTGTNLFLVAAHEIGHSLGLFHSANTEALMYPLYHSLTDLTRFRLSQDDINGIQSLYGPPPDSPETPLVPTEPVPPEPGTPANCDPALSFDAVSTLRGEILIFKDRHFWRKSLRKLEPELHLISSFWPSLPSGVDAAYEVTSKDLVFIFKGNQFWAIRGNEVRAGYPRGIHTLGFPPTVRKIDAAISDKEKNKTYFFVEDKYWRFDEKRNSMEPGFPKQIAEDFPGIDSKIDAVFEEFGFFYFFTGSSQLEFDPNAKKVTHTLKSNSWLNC

Compound: CNC(=O)[C@H](Cc1c[nH]c2ccccc12)NC(=O)[C@@H](CC(=O)NO)CC(C)C [ILOMASTAT]
IC50 [1]: 0.00041 µM
IC50 (Stromelysin-1): 0.00762 µM

IC50 [2]: 0.432 µM
IC50 (Histone deacetylase 8): 0.487 µM
Compound: [N-]=[N+]=NCc1cc(N=[N+]=[N-])cc(C(=O)Nc2ccc(Cn3cc(NC(=O)CCCCCCC(=O)NO)cn3)cc2)c1

IC50 [2]: 0.059 µM
IC50 (Histone deacetylase 8): 0.082 µM
Compound: O=C(CCCCCCC(=O)Nc1cnn(Cc2ccc([N+](=O)[O-])cc2)c1)NO

IC50 [2]: 1.48 µM
Compound: [N-]=[N+]=NCc1cc(COc2ccc(NC(=O)CCCCCCC(=O)NO)cc2)cc(N=[N+]=[N-])c1

EC50 (HepG2 [3]): 5.9 µM
EC50 (HepG2 [4]): > 50 µM
EC50 (HeLa [6]): 4.6 µM
EC50 (SH-SY5Y [8]): 23.6 µM
EC50 (HeLa [9]): 9.9 µM
EC50 (SH-SY5Y [10]): > 50 µM
EC50 (SH-SY5Y [11]): 23.1 µM
IC50 [2]: 0.022 µM
IC50 (Histone deacetylase 8): 0.028 µM
EC50 (HepG2 [12]): 12.7 µM
EC50 (HeLa [13]): 38.3 µM
Compound: [N-]=[N+]=Nc1ccc(Cn2cc(NC(=O)CCCCCCC(=O)NO)cn2)cc1
Activity (SH-SY5Y [5]): inactive
Activity (SH-SY5Y [7]): Non-toxic

EC50 (HepG2 [3]): 5.5 µM
EC50 (HepG2 [4]): > 50 µM
EC50 (HeLa [6]): 5.5 µM
EC50 (SH-SY5Y [8]): 22.7 µM
EC50 (HeLa [9]): 10.6 µM
EC50 (SH-SY5Y [10]): > 50 µM
EC50 (SH-SY5Y [11]): 23.2 µM
IC50 [2]: 0.044 µM
IC50 (Histone deacetylase 8): 0.076 µM
EC50 (HepG2 [12]): 12.6 µM
EC50 (HeLa [13]): 46.6 µM
Compound: O=C(CCCCCCC(=O)Nc1cnn(Cc2ccccc2)c1)NO
Activity (SH-SY5Y [5]): inactive
Activity (SH-SY5Y [7]): Non-toxic

IC50 [2]: 0.191 µM
IC50 (Histone deacetylase 8): 0.147 µM
Compound: CC(C)(C)OC(=O)Nc1ccc(Cn2cc(NC(=O)CCCCCCC(=O)NO)cn2)cc1

inhibition [14]: Active
inhibition [15]: Active
IC50 [2]: 0.073 µM
IC50 (Histone deacetylase 8): 0.707 µM
Compound: [N-]=[N+]=Nc1ccc(-c2cc(C(=O)NCCCCCCC(=O)NO)no2)cc1

Compound: O=C(CCCCCCC(=O)Nc1ccccc1)NO
Activity (HepG2 [16]): inactive
Activity (HepG2 [17]): Active
Activity (HepG2 [18]): inactive
Activity (HepG2 [19]): Active
